Measured values as given in ChEMBL document CHEMBL1137710, “Synthesis and in vitro antitumor activity of new quinoxaline derivatives” (2009).

Assays:
Assay type in all cases: functional
SF-268 = assay: Growth inhibition of human SF268 cells after 48 hrs by sulforhodamine B assay; settings: SF-268, 48 h
How it was run: (§1)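 NCI 60-human-tumor-cell-line panel, with compounds tested over a 5-log dose range. Values are taken from dose-response curves as log10 molar concentrations: GI50 is 50% net growth inhibition, TGI is total growth inhibition, and LC50 is 50% net cell death.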

NCI-H522 = assay: Growth inhibition of human NCI-H522 cells after 48 hrs by sulforhodamine B assay; settings: NCI-H522, 48 h; how it was run: as §1
SF-539 = assay: Growth inhibition of human SF539 cells after 48 hrs by sulforhodamine B assay; settings: SF-539, 48 h; how it was run: as §1
OVCAR-4 = assay: Growth inhibition of human OVCAR4 cells after 48 hrs by sulforhodamine B assay; settings: OVCAR-4, 48 h; how it was run: as §1
NCI-H226 = assay: Growth inhibition of human NCI-H226 cells after 48 hrs by sulforhodamine B assay; settings: NCI-H226, 48 h; how it was run: as §1
SK-MEL-5 = assay: Growth inhibition of human SK-MEL-5 cells after 48 hrs by sulforhodamine B assay; settings: SK-MEL-5, 48 h; how it was run: as §1
NCI-H460 = assay: Anticancer activity against human NCI-H460 cells assessed as cell growth at 100 uM after 48 hrs by sulforhodamine B assay; settings: NCI-H460, 48 h, read-out: Activity
HOP-62 = assay: Growth inhibition of human HOP62 cells after 48 hrs by sulforhodamine B assay; settings: HOP-62, 48 h; how it was run: as §1
HL-60(TB) = assay: Growth inhibition of human HL-60(TB) cells after 48 hrs by sulforhodamine B assay; settings: HL-60, 48 h
How it was run: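 Tested only on compounds active in a three-line prescreen, in the NCI 60-human-tumour-cell-line panel over a 5-log dose range. Values come from dose–response curves as log10 molar GI50, the concentration inhibiting 50% net cell growth. Log10 TGI (total growth inhibition) and log10 LC50 (50% net cell death) were derived too. Mean graph midpoints include insensitive lines at the highest concentration tested.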

MOLT-4 = assay: Growth inhibition of human MOLT4 cells after 48 hrs by sulforhodamine B assay; settings: MOLT-4, 48 h; how it was run: as §1
UO-31 = assay: Growth inhibition of human UO31 cells after 48 hrs by sulforhodamine B assay; settings: UO-31, 48 h
How it was run: (§2)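 Run in the NCI 60-human-tumour-cell-line panel, tested over a 5-log dose range. Dose–response curves gave three values per cell line, each as a log10 molar concentration: GI50 (50% inhibition of net cell growth), TGI (total inhibition of net growth) and LC50 (50% net cell death). The mean graph midpoint is the arithmetic mean over all lines, with insensitive lines entered at the highest concentration tested.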

T47D = assay: Growth inhibition of human T47D cells after 48 hrs by sulforhodamine B assay; how it was run: as §2
SK-MEL-2 = assay: Growth inhibition of human SK-MEL-2 cells after 48 hrs by sulforhodamine B assay; settings: SK-MEL-2, 48 h; how it was run: as §1
MCF7 = assay: Growth inhibition of human MCF7 cells after 48 hrs by sulforhodamine B assay; settings: MCF7, 48 h; how it was run: as §1
Malme-3M = assay: Growth inhibition of human MALME-3M cells after 48 hrs by sulforhodamine B assay; how it was run: as §1
UACC-257 = assay: Growth inhibition of human UACC257 cells after 48 hrs by sulforhodamine B assay; settings: UACC-257, 48 h; how it was run: as §2
SN12C = assay: Growth inhibition of human SN12C cells after 48 hrs by sulforhodamine B assay; how it was run: as §2
CCRF-CEM = assay: Growth inhibition of human CCRF-CEM cells after 48 hrs by sulforhodamine B assay; how it was run: as §1
NCI-H322M = assay: Growth inhibition of human NCI-H322M cells after 48 hrs by sulforhodamine B assay; how it was run: as §1
OVCAR-3 = assay: Growth inhibition of human OVCAR-3 cells after 48 hrs by sulforhodamine B assay; settings: OVCAR-3, 48 h; how it was run: as §1
A498 = assay: Growth inhibition of human A498 cells after 48 hrs by sulforhodamine B assay; settings: A498, 48 h; how it was run: as §1
UACC-62 = assay: Growth inhibition of human UACC62 cells after 48 hrs by sulforhodamine B assay; settings: UACC-62, 48 h; how it was run: as §2
K562 = assay: Growth inhibition of human K562 cells after 48 hrs by sulforhodamine B assay; settings: K562, 48 h; how it was run: as §1
SK-MEL-28 = assay: Growth inhibition of human SK-MEL-28 cells after 48 hrs by sulforhodamine B assay; settings: SK-MEL-28, 48 h; how it was run: as §1
IGROV-1 = assay: Growth inhibition of human IGROV1 cells after 48 hrs by sulforhodamine B assay; settings: IGROV-1, 48 h; how it was run: as §1
ACHN = assay: Growth inhibition of human ACHN cells after 48 hrs by sulforhodamine B assay
[1] = read-out: pLC50 (the source's name) (converted)

## Nc1cc(N)c2nc(-c3ccccc3)c(Sc3ccc(Cl)c(Cl)c3)nc2c1
SF-268
  GI50: 13.8 µM
  LC50: > 100 µM
SF-268; read-out: pTGI (converted)
  TGI: 51.3 µM
NCI-H522
  GI50: 7.59 µM
  LC50: > 100 µM
NCI-H522; read-out: pTGI (converted)
  TGI: 33.9 µM
SF-539
  GI50: 14.5 µM
  LC50: > 100 µM
SF-539; read-out: pTGI (converted)
  TGI: 41.7 µM
OVCAR-4
  GI50: 20 µM
OVCAR-4; [1]
  CC50: > 100 µM
OVCAR-4; read-out: pTGI (converted)
  TGI: > 100 µM
NCI-H226
  GI50: 3.02 µM
  LC50: > 100 µM
NCI-H226; read-out: pTGI (converted)
  TGI: 9.12 µM
SK-MEL-5
  GI50: 21.4 µM
SK-MEL-5; [1]
  CC50: > 100 µM
SK-MEL-5; read-out: pTGI (converted)
  TGI: 95.5 µM
NCI-H460
  growth at 100 µM: 0%
HOP-62
  GI50: 12.3 µM
  LC50: > 100 µM
HOP-62; read-out: pTGI (converted)
  TGI: 77.6 µM
HL-60(TB)
  GI50: 7.94 µM
  LC50: > 100 µM
HL-60(TB); read-out: pTGI (converted)
  TGI: > 100 µM
MOLT-4
  GI50: 4.07 µM
  LC50: > 100 µM
MOLT-4; read-out: pTGI (converted)
  TGI: > 100 µM
UO-31
  GI50: 3.8 µM
UO-31; [1]
  CC50: > 100 µM
UO-31; read-out: pTGI (converted)
  TGI: > 100 µM
T47D
  GI50: 13.2 µM
T47D; [1]
  CC50: > 100 µM
T47D; read-out: pTGI (converted)
  TGI: > 100 µM
SK-MEL-2
  GI50: 6.17 µM
SK-MEL-2; [1]
  CC50: > 100 µM
SK-MEL-2; read-out: pTGI (converted)
  TGI: 30.9 µM
MCF7
  GI50: 5.25 µM
MCF7; [1]
  CC50: > 100 µM
MCF7; read-out: pTGI (converted)
  TGI: 38 µM
Malme-3M
  GI50: 19.5 µM
Malme-3M; [1]
  CC50: > 100 µM
Malme-3M; read-out: pTGI (converted)
  TGI: 50.1 µM
UACC-257
  GI50: 17.8 µM
UACC-257; [1]
  CC50: > 100 µM
UACC-257; read-out: pTGI (converted)
  TGI: 58.9 µM
SN12C
  GI50: 7.59 µM
SN12C; [1]
  CC50: 64.6 µM
SN12C; read-out: pTGI (converted)
  TGI: 23.4 µM
CCRF-CEM
  GI50: 2.51 µM
  LC50: > 100 µM
CCRF-CEM; read-out: pTGI (converted)
  TGI: > 100 µM
NCI-H322M
  GI50: 7.08 µM
  LC50: > 100 µM
NCI-H322M; read-out: pTGI (converted)
  TGI: 35.5 µM
OVCAR-3
  GI50: 11.7 µM
OVCAR-3; [1]
  CC50: > 100 µM
OVCAR-3; read-out: pTGI (converted)
  TGI: 46.8 µM
A498
  GI50: 17 µM
A498; [1]
  CC50: 57.5 µM
A498; read-out: pTGI (converted)
  TGI: 30.9 µM
UACC-62
  GI50: 6.76 µM
UACC-62; [1]
  CC50: > 100 µM
UACC-62; read-out: pTGI (converted)
  TGI: 42.7 µM
K562
  GI50: 15.8 µM
  LC50: > 100 µM
K562; read-out: pTGI (converted)
  TGI: > 100 µM
SK-MEL-28
  GI50: 13.8 µM
SK-MEL-28; [1]
  CC50: > 100 µM
SK-MEL-28; read-out: pTGI (converted)
  TGI: 57.5 µM
IGROV-1
  GI50: 2.95 µM
IGROV-1; [1]
  CC50: > 100 µM
IGROV-1; read-out: pTGI (converted)
  TGI: 27.5 µM
ACHN
  GI50: 1.7 µM
ACHN; [1]
  CC50: 5.62 µM
ACHN; read-out: pTGI (converted)
  TGI: 3.09 µM
